From ChEMBL document CHEMBL3259808, “Optimization of antitrypanosomatid agents: identification of nonmutagenic drug candidates with in vivo activity” (J Med Chem, 2014) come the findings set out here.

The test system of data set [1] is Salmonella typhimurium. In words: Mutagenic activity in Salmonella typhimurium TA98 at 3 to 250 ug/plate by Ames test in presence of mouse liver S9 fraction. The data set is classed as toxicity, organism-based. Particulars: salmonella enterica subsp. enterica serovar typhimurium. In outline:
(§1)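 Ames plate-incorporation assay with S. typhimurium TA98 in Vogel-Bonner E minimal glucose agar. Toxicity toward the bacteria was checked first. DMSO solutions were run in triplicate at five consecutive third-dilutions, starting at the highest non-toxic dose. Positive controls were 4-nitro-o-phenylenediamine (20.0 μg/plate) and 2-aminofluorene (10.0 μg/plate); DMSO was the negative control. Revertants were counted manually. A compound was called mutagenic when revertants were at least twice the negative control at two or more consecutive doses.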

The test system of data set [2] is Trypanosoma cruzi. In words: Antitrypanosomal activity against Trypanosoma cruzi Tulahuen 2 epimastigotes assessed as growth inhibition after 5 days. In kind it is functional, organism-based. Particulars: Trypanosoma cruzi, Tulahuen 2, 120 h. The procedure, abridged: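 Epimastigotes were grown axenically at 28 °C in BHI-tryptose with 5% FBS and seeded from a 5–7 day culture at 1 × 10⁶ cells/mL. Drug from a DMSO stock was added (final DMSO ≤0.4%; the control contained 0.4% DMSO). Duplicates were run. A600 was read at day 5, and % inhibition was calculated relative to day-0 and control readings. IC50 = concentration that halves the absorbance ratio.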

The subject of data set [3] is Salmonella typhimurium. The data set is described as follows: Mutagenic activity in Salmonella typhimurium TA98 at 5 to 400 ug/plate by Ames test. Particulars: salmonella enterica subsp. enterica serovar typhimurium. In kind it is toxicity, organism-based. In outline:
as §1

Data set [4] concerns Trypanosoma cruzi. In words: Antitrypanosomal activity against Trypanosoma cruzi Sylvio X-10 amastigotes infected in African green monkey Vero cells assessed as eradication of amastigotes after 5 days by Giemsa staining-based assay. Particulars: Sylvio X-10, Vero, 120 h. In kind it is functional, organism-based. The procedure, abridged:
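VERO cells in RPMI 1640 with 10% hiFCS were allowed to adhere for 24 h at 37 °C in 5% CO₂, then infected with tissue-derived trypomastigotes at 10:1. Free parasites were washed off after 24 h, and cultures were treated at five compound doses (text gives 72 h / 5 days). Cultures were methanol-fixed and Giemsa-stained, and infected cells were counted among 300. Quadruplicates were run in three independent experiments. IC50/IC90 were obtained by sigmoidal regression.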

Data set [5] relates to Salmonella typhimurium. The data set is described as follows: Mutagenic activity in Salmonella typhimurium TA98 at 0.04 to 4 ug/plate by Ames test. In kind it is toxicity, organism-based. As to conditions: salmonella enterica subsp. enterica serovar typhimurium. The procedure, abridged:
as §1

Data set [6] is described as follows: Selectivity index, ratio of IC50 for African green monkey Vero cells to IC50 for Trypanosoma cruzi Sylvio X-10 amastigotes. The data set is classed as toxicity, cell-based. As to conditions: read-out: Ratio IC50. In outline: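 VERO cytotoxicity: cells exposed 48 h at 37 °C, 5% CO2 to serial dilutions from a maximum of 2000 μM (DMSO stocks; DMSO <0.1% control); growth inhibition read by MTT at 570 nm. Amastigote IC50: Sylvio X-10-infected VERO cells, five doses, infected cells counted among 300 (Giemsa), quadruplicate, three experiments, sigmoidal fit. SI = IC50 VERO / IC50 amastigote.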

The test system of data set [7] is Salmonella typhimurium. The data set is described as follows: Mutagenic activity in Salmonella typhimurium TA98 at 0.04 to 4 ug/plate by Ames test in presence of mouse liver S9 fraction. The data set is classed as toxicity, organism-based. Particulars: salmonella enterica subsp. enterica serovar typhimurium. The procedure, abridged:
as §1

The subject of data set [8] is Salmonella typhimurium. The data set is described as follows: Mutagenic activity in Salmonella typhimurium TA98 at 0.02 to 2 ug/plate by Ames test in presence of mouse liver S9 fraction. Particulars: salmonella enterica subsp. enterica serovar typhimurium. In kind it is toxicity, organism-based. In outline:
(§2)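 Plate-incorporation Ames test on minimal glucose agar with 500 μL Aroclor-treated mouse liver S9 added. DMSO solutions were tested at five consecutive 3-fold dilutions from the highest non-toxic dose, in triplicate, with a DMSO negative control. Revertants were counted manually; a compound was scored mutagenic when revertants were at least twice the negative control for two or more consecutive doses.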

Data set [9] concerns Salmonella typhimurium. In words: Mutagenic activity in Salmonella typhimurium TA98 at 0.02 to 2 ug/plate by Ames test. In kind it is toxicity, organism-based. Particulars: salmonella enterica subsp. enterica serovar typhimurium. In outline:
(§3)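 Direct plate incubation on minimal glucose agar (Vogel-Bonner E). Compound toxicity to the bacteria was checked first. DMSO solutions were tested at five consecutive 3-fold dilutions, starting from the highest non-toxic dose, in triplicate, without metabolic activation. DMSO served as negative control. Revertants were counted manually; mutagenic = revertants at least double the negative control at two or more consecutive doses.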

Data set [10] can be described thus: Selectivity index, ratio of IC50 for human RBC to IC50 for Trypanosoma cruzi Sylvio X-10 amastigotes. The procedure, abridged:
(§4)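 Hemolysis: washed human erythrocytes (2% w/v in PBS) incubated 24 h at 37 °C with compound at final 50, 100 and 200 μM. Ten replicates per concentration. Hemoglobin release read at 405 nm against water lysis as 100%; amphotericin B 1.5 μM was the positive control. SI = IC50 red cells / parasite IC50 (Sylvio X-10 amastigotes or Tulahuen 2 epimastigotes).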

Data set [11] is described as follows: Cytotoxicity against African green monkey Vero cells assessed as growth inhibition at 25 uM after 48 hrs by MTT assay relative to control. In kind it is cell-based. Particulars: chlorocebus sabaeus, read-out: GI. The procedure, abridged:
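VERO cells were exposed to serial dilutions in fresh medium of compounds dissolved in DMSO, for 48 h at 37 °C in 5% CO₂. A DMSO (<0.1%) negative control was included. Growth inhibition was read by MTT at 570 nm; nifurtimox was the positive control.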

Data set [12] has as its system Salmonella typhimurium. The data set is described as follows: Mutagenic activity in Salmonella typhimurium TA98 at 0.005 to 0.4 ug/plate by Ames test in presence of mouse liver S9 fraction. The data set is classed as toxicity, organism-based. Particulars: salmonella enterica subsp. enterica serovar typhimurium. In outline:
as §2

The subject of data set [13] is Salmonella typhimurium. The data set is described as follows: Mutagenic activity in Salmonella typhimurium TA98 at 0.005 to 0.4 ug/plate by Ames test. In kind it is toxicity, organism-based. Particulars: salmonella enterica subsp. enterica serovar typhimurium. In outline: as §3
A short description of data set [14]: Selectivity index, ratio of IC50 for human RBC to IC50 for Trypanosoma cruzi Tulahuen 2 epimastigotes. The procedure, abridged:
as §4

A short description of data set [15]: Stability of the compound in aqueous solution assessed as compound remaining at 1 mM at pH 7.4 after 1 hr by TLC analysis. In kind it is physicochemical. Particulars: aqueous solution, pH 7.4; read-out: Stability. The procedure, abridged:
(§5)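 DMSO stocks diluted to final 1 mM in KCl·HCl pH 1.0, citrate pH 6.0, Tris·HCl pH 7.4 or borax·HCl pH 9.0 buffer. Incubated 1 h at 37 °C, then ethyl acetate extracts checked by TLC for decomposition products.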

A short description of data set [16]: Stability of the compound in aqueous solution assessed as compound remaining at 1 mM at pH 9 after 1 hr by TLC analysis. In kind it is physicochemical. As to conditions: aqueous solution, pH 9; read-out: Stability. The procedure, abridged: as §5
Data set [17] is described as follows: Stability of the compound in aqueous solution assessed as compound remaining at 1 mM at pH 6 after 1 hr by TLC analysis. The data set is classed as physicochemical. As to conditions: aqueous solution, pH 6; read-out: Stability. The procedure, abridged:
as §5

Data set [18] deals with Salmonella typhimurium. In words: Mutagenic activity in Salmonella typhimurium TA98 at 5 to 400 ug/plate by Ames test in presence of mouse liver S9 fraction. Particulars: salmonella enterica subsp. enterica serovar typhimurium. The data set is classed as toxicity, organism-based. The procedure, abridged:
as §1

Turning to `C=CCN1C(=O)CS\C1=N/N=C/C=C/c1cccs1`, the Activity result with Salmonella typhimurium [1] and in the data set on Salmonella typhimurium [3] was “Toxic” each time. Besides, the IC50 with Trypanosoma cruzi [2] was found to be 20 µM.
Regarding `C=CCn1c(-c2ccc([N+](=O)[O-])cc2)cs\c1=N/N=C/C=C/c1ccc([N+](=O)[O-])s1`, the figures for the IC50 with Trypanosoma cruzi [4] and in the data set with Trypanosoma cruzi [2] were 8.2 µM and 3.3 µM, respectively. Besides, the Activity entry with Salmonella typhimurium [5] and in the data set on Salmonella typhimurium [7] was “Toxic” each time. Besides, in data set [6], the selectivity ratio is 13.
In the case of `C=CCN1C(=O)CS\C1=N/N=C/C=C/c1ccc([N+](=O)[O-])s1`, the IC50 with Trypanosoma cruzi [4] stood at 2.8 µM; with Trypanosoma cruzi [2] it was 1.3 µM. Moreover, in data set [6], the selectivity ratio amounted to 80. Also, the Activity result with Salmonella typhimurium [8] is “Non-toxic”; in the data set on Salmonella typhimurium [9] it was “Toxic”. For the same compound, in data set [10], the Ratio IC50 came out at 28.
In the case of `CC(=O)N(C1=NN(C(C)=O)C(c2ccc([N+](=O)[O-])s2)S1)c1ccccc1` (configuration not stated), in data set [11], the inhibition at 48 h, 25 µM was over 50%. For the same compound, the Activity entry in the data set on Salmonella typhimurium [12] is “Non-toxic”; in the data set on Salmonella typhimurium [13], “Toxic”. Also, the IC50 in the data set with Trypanosoma cruzi [2] was 2.9 µM. Also, in data set [14], the Ratio IC50 came to 3.
For the compound `C=CCn1c(C)cs/c1=N\N=C\c1ccc([N+](=O)[O-])s1`, the IC50 stood at 10.5 µM with Trypanosoma cruzi [4] and 10 µM with Trypanosoma cruzi [2]. For the same compound, the Activity result in the data set with Salmonella typhimurium [12] and with Salmonella typhimurium [13] was “Non-toxic” throughout.
Turning to `Br.C=CCn1c(-c2ccc(Br)cc2)cs\c1=N/N=C/C=C/c1ccco1`, the remaining at 1 h, 1000 µM in [15], in data set [16] and in [17] was over 95% in each case. Besides, the IC50 in the data set on Trypanosoma cruzi [2] came out at 2.9 µM. In addition, the Activity entry in the data set on Salmonella typhimurium [3] and in the data set on Salmonella typhimurium [18] was “Non-toxic” each time.
Take `O=[N+]([O-])c1ccc(/C=N/N=c2\[nH]c(-c3ccc(Cl)cc3)cs2)s1`: the inhibition at 48 h, 25 µM in data set [11] was over 50%. The IC50 in the data set with Trypanosoma cruzi [2] stood at 4.9 µM.
As to `C=CCn1c(-c2ccc(OC)cc2)cs\c1=N/N=C/C=C/c1ccco1`, the remaining at 1 h, 1000 µM in data set [15], in [16] and in [17] was over 95% throughout. Also, the IC50 in the data set on Trypanosoma cruzi [2] stood at 4.9 µM. Moreover, the Activity result in the data set on Salmonella typhimurium [3] and in the data set with Salmonella typhimurium [18] was “Non-toxic” in each case.
